Measurements published in ChEMBL document CHEMBL2010720, “Synthesis and evaluation of ursolic acid derivatives as potent cytotoxic agents” (Bioorg Med Chem Lett, 2012).

Assays:
AGS [1] = assay: Cell cycle arrest in human AGS cells assessed as accumulation at S phase cells at 10 uM after 48 hrs by flow cytometry (reference value: 36.56 +/- 0.36%); type: functional
AGS [2] = assay: Cell cycle arrest in human AGS cells assessed as accumulation at G2/M phase cells at 10 uM after 48 hrs by flow cytometry (reference value: 35.37 +/- 3.73%); type: functional
AGS [3] = assay: Cell cycle arrest in human AGS cells assessed as accumulation at G0/G1 phase cells at 10 uM after 48 hrs by flow cytometry (reference value: 28.07 +/- 3.52%); type: functional
AGS [4] = assay: Cytotoxicity against human AGS cells after 48 hrs by MTT assay; type: functional, cell-based
In short: (§1)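 Cells seeded at 1×10^4 per well and treated 24 h later for 48 h at 10, 20, 40, 60, 80 and 100 µM, each in six wells. Compounds came from 20 mM DMSO stocks diluted in medium; the vehicle control matched the DMSO of the top dose. MTT was added for 4 h, formazan dissolved in DMSO and read at 570 nm. IC50 was taken as the concentration giving 50% growth inhibition.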

AGS [5] = assay: Cell cycle arrest in human AGS cells assessed as accumulation at sub-G0/G1 phase cells at 10 uM after 48 hrs by flow cytometry (reference value: 1.56 +/- 0.20%); type: functional
PC-3 = assay: Cytotoxicity against human PC3 cells after 48 hrs by MTT assay; type: functional, cell-based; settings: PC-3, 48 h; in short: as §1
HT-29 = assay: Cytotoxicity against human HT-29 cells after 48 hrs by MTT assay; type: functional, cell-based; settings: HT-29, 48 h; in short: as §1
HepG2 = assay: Cytotoxicity against human HepG2 cells after 48 hrs by MTT assay; type: functional, cell-based; settings: HepG2, 48 h; in short: as §1
AGS [6] = assay: Cell cycle arrest in human AGS cells assessed as accumulation at S phase cells at 20.6 uM after 48 hrs by flow cytometry (reference value: 36.56 +/- 0.36%); type: functional
AGS [7] = assay: Cell cycle arrest in human AGS cells assessed as accumulation at G2/M phase cells at 20.6 uM after 48 hrs by flow cytometry (reference value: 35.37 +/- 3.73%); type: functional
AGS [8] = assay: Cell cycle arrest in human AGS cells assessed as accumulation at sub-G0/G1 phase at 20.6 uM after 48 hrs by flow cytometry (reference value: 1.56 +/- 0.20%); type: functional
AGS [9] = assay: Cell cycle arrest in human AGS cells assessed as accumulation at G0/G1 phase cells at 20.6 uM after 48 hrs by flow cytometry (reference value: 28.07 +/- 3.52%); type: functional
AGS [10] = assay: Induction of apoptosis in human AGS cells assessed as late apoptotic cells at 10 uM after 24 hrs by annexin-V/PI staining-based flow cytometric analysis (reference value: 2.5%); type: functional
AGS [11] = assay: Induction of apoptosis in human AGS cells assessed as viable cells at 10 uM after 24 hrs by annexin-V/PI staining-based flow cytometric analysis (reference value: 95.5%); type: functional; settings: read-out: Activity
AGS [12] = assay: Induction of apoptosis in human AGS cells assessed as necrotic cells at 20 uM after 24 hrs by annexin-V/PI staining-based flow cytometric analysis (reference value: 0.1%); type: functional
AGS [13] = assay: Induction of apoptosis in human AGS cells assessed as late apoptotic cells at 5 uM after 24 hrs by annexin-V/PI staining-based flow cytometric analysis (reference value: 2.5%); type: functional
AGS [14] = assay: Induction of apoptosis in human AGS cells assessed as early apoptotic cells at 10 uM after 24 hrs by annexin-V/PI staining-based flow cytometric analysis (reference value: 1.9%); type: functional
AGS [15] = assay: Induction of apoptosis in human AGS cells assessed as early apoptotic cells at 5 uM after 24 hrs by annexin-V/PI staining-based flow cytometric analysis (reference value: 1.9%); type: functional
AGS [16] = assay: Induction of apoptosis in human AGS cells assessed as early apoptotic cells at 20 uM after 24 hrs by annexin-V/PI staining-based flow cytometric analysis (reference value: 1.9%); type: functional
AGS [17] = assay: Induction of apoptosis in human AGS cells assessed as viable cells at 5 uM after 24 hrs by annexin-V/PI staining-based flow cytometric analysis (reference value: 95.5%); type: functional; settings: read-out: Activity
AGS [18] = assay: Induction of apoptosis in human AGS cells assessed as viable cells at 20 uM after 24 hrs by annexin-V/PI staining-based flow cytometric analysis (reference value: 95.5%); type: functional; settings: read-out: Activity
AGS [19] = assay: Induction of apoptosis in human AGS cells assessed as necrotic cells at 10 uM after 24 hrs by annexin-V/PI staining-based flow cytometric analysis (reference value: 0.1%); type: functional
AGS [20] = assay: Induction of apoptosis in human AGS cells assessed as necrotic cells at 5 uM after 24 hrs by annexin-V/PI staining-based flow cytometric analysis (reference value: 0.1%); type: functional
AGS [21] = assay: Induction of apoptosis in human AGS cells assessed as late apoptotic cells at 20 uM after 24 hrs by annexin-V/PI staining-based flow cytometric analysis (reference value: 2.5%); type: functional

| SMILES | Activity (AGS [1]) [%] | Activity (AGS [2]) [%] | Activity (AGS [3]) [%] | IC50 (AGS [4]) [µM] | Activity (AGS [5]) [%] | IC50 (PC-3) [µM] | IC50 (HT-29) [µM] | IC50 (HepG2) [µM] | also measured |
| --- | --- | --- | --- | --- | --- | --- | --- | --- | --- |
| C[C@H]1[C@H](C)CC[C@]2(C(=O)NCCNC(=O)[C@@H](N)Cc3ccccc3)CC[C@]3(C)C(=CC[C@@H]4[C@@]5(C)CC[C@H](O)C(C)(C)[C@@H]5CC[C@]43C)[C@H]12 | 11.79 | 45.59 | 42.62 | < 10 | 47.73 | < 10 |  |  |  |
| C[C@H]1[C@H](C)CC[C@]2(C(=O)O)CC[C@]3(C)C(=CC[C@@H]4[C@@]5(C)CC[C@H](O)C(C)(C)[C@@H]5CC[C@]43C)[C@H]12 [URSOLIC ACID] |  |  |  | 20.6 |  | 22.3 | 25.3 | 53.4 | Activity (AGS [6]): 14.64%; Activity (AGS [7]): 52.16%; Activity (AGS [8]): 86.53%; Activity (AGS [9]): 33.2% |
| C[C@H]1[C@H](C)CC[C@]2(C(=O)NCCNC(=O)CN)CC[C@]3(C)C(=CC[C@@H]4[C@@]5(C)CC[C@H](O)C(C)(C)[C@@H]5CC[C@]43C)[C@H]12 | 11.23 | 71.45 | 17.72 | 10.2 | 44.69 | 19.6 |  |  |  |
| CC(=O)O[C@H]1C(=O)[C@@]2(C)[C@H]([C@H](OC(=O)c3ccccc3)[C@]3(O)C[C@H](OC(=O)[C@H](O)[C@@H](NC(=O)c4ccccc4)c4ccccc4)C(C)=C1C3(C)C)[C@]1(OC(C)=O)CO[C@@H]1C[C@@H]2O [PACLITAXEL] | 7.9 | 86.18 | 5.92 | < 10 | 70.41 | 57.2 | < 10 | 30.7 |  |
| C[C@H]1[C@H](C)CC[C@]2(C(=O)NC(CCC(=O)O)C(=O)O)CC[C@]3(C)C(=CC[C@@H]4[C@@]5(C)CC[C@H](O)C(C)(C)[C@@H]5CC[C@]43C)[C@H]12 (stereo not given in full) |  |  |  | > 100 |  | > 100 | > 100 | > 100 |  |
| CC(=O)O[C@H]1CC[C@]2(C)[C@H]3CC=C4[C@@H]5[C@@H](C)[C@H](C)CC[C@]5(C(=O)NCCNC(=O)[C@@H](N)Cc5ccccc5)CC[C@@]4(C)[C@]3(C)CC[C@H]2C1(C)C | 2.06 | 35.31 | 63.49 | < 10 | 87.64 | < 10 | < 10 | < 10 |  |
| C[C@H]1[C@H](C)CC[C@]2(C(=O)NCCN)CC[C@]3(C)C(=CC[C@@H]4[C@@]5(C)CC[C@H](O)C(C)(C)[C@@H]5CC[C@]43C)[C@H]12 | 66.66 | 2.51 | 30.83 | 11.4 | 92.64 | < 10 | 14.3 | 21.3 | Activity (AGS [10]): 11.8%; viability at 10 µM (AGS [11]): 59.9%; Activity (AGS [12]): 0.5%; Activity (AGS [13]): 6.1%; Activity (AGS [14]): 27.7%; Activity (AGS [15]): 8.9%; Activity (AGS [16]): 68.6%; viability at 5 µM (AGS [17]): 84.7%; viability at 20 µM (AGS [18]): 13.7%; Activity (AGS [19]): 0.7%; Activity (AGS [20]): 0.2%; Activity (AGS [21]): 17.2% |
| CC(=O)O[C@H]1CC[C@]2(C)[C@H]3CC=C4[C@@H]5[C@@H](C)[C@H](C)CC[C@]5(C(=O)NCCN)CC[C@@]4(C)[C@]3(C)CC[C@H]2C1(C)C | 1.42 | 46.72 | 51.86 | < 10 | 88.3 | < 10 | < 10 | 12.4 |  |
| C[C@H]1[C@H](C)CC[C@]2(C(=O)NC(CC(=O)O)C(=O)O)CC[C@]3(C)C(=CC[C@@H]4[C@@]5(C)CC[C@H](O)C(C)(C)[C@@H]5CC[C@]43C)[C@H]12 (stereo not given in full) |  |  |  | > 100 |  | > 100 | > 100 | > 100 |  |
| CSCC[C@H](N)C(=O)NCCNC(=O)[C@]12CC[C@@H](C)[C@H](C)[C@H]1C1=CC[C@@H]3[C@@]4(C)CC[C@H](O)C(C)(C)[C@@H]4CC[C@@]3(C)[C@]1(C)CC2 | 18.46 | 68.65 | 12.9 | < 10 | 50.03 | < 10 |  | 16 |  |
| CC(=O)O[C@H]1CC[C@]2(C)[C@H]3CC=C4[C@@H]5[C@@H](C)[C@H](C)CC[C@]5(C(=O)NCCNC(=O)CN)CC[C@@]4(C)[C@]3(C)CC[C@H]2C1(C)C | 25.37 | 37.66 | 36.97 | < 10 | 75.45 | 14.3 | 20.2 | 15.5 |  |
| CSCC[C@H](N)C(=O)NCCNC(=O)[C@]12CC[C@@H](C)[C@H](C)[C@H]1C1=CC[C@@H]3[C@@]4(C)CC[C@H](OC(C)=O)C(C)(C)[C@@H]4CC[C@@]3(C)[C@]1(C)CC2 | 0 | 45.03 | 54.97 | < 10 | 82.38 | < 10 | < 10 | < 10 |  |
